Compound activity (PubChem BioAssay)
Rows were chosen to be rich in hits. Some 1.8% of all compounds tested hit in one or more screens of this group.
M4 PAM = potentiates acetylcholine response at human M4 receptor | CHO-K1 hM4/Gqi5, Fluo-8 calcium fluorescence, ACh EC20; 0% = ACh EC20, 100% = maximal ACh | 360,000 compounds, 0.4% hits | activation, % at 3 µM | AID 624126 | P08173;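 active = activation above its plate's cutoff, the mean activation of sample wells plus 3 SD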
Target sequence (P08173 whole entry, looked up): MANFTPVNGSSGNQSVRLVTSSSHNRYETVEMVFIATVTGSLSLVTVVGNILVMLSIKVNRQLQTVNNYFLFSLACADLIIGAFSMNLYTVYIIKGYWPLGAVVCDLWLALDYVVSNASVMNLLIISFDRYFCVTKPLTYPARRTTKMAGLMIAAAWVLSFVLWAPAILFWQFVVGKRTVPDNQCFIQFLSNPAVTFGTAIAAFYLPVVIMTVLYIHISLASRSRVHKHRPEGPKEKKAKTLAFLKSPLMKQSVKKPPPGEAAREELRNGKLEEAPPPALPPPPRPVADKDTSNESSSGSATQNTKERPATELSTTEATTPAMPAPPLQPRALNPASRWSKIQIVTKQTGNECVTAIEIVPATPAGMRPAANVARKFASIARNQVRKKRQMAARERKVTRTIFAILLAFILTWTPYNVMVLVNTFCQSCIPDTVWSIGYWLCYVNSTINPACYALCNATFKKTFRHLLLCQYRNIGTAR
M5 antag = blocks acetylcholine activation of human M5 receptor; CHO-hM5 cells, Fluo-8 calcium fluorescence, ACh EC80; inhibition, % at 3 µM; 360,000 compounds, 0.59% hits; AID 624040;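 active = inhibition above a per-plate cutoff, the mean of that plate's test compounds plus 3 SD, cut at about 27% in these data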;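 also: 0% = acetylcholine EC80 with DMSO and 100% = DMSO without agonist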
M5 PAM = positive allosteric modulators of human muscarinic M5 receptor | P08912 | CHO-K1 hM5, Fluo-8 calcium, ACh EC20 PAM; 0% = ACh EC20, 100% = ACh EC100 | activation, % at 3 µM | 360,000 compounds, 0.3% hits | AID 624038;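 active = activation above the run cutoff, the mean activation of all test compounds plus 3 SD, cut at about 18% in these data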
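System: CHO-K1 hM5 cells. Reagent: acetylcholine, EC20 level. Compound dosing: single dose, 3 µM nominal final test concentration. Timing: Post-acetylcholine fluorescence recording 140 s. Detection: Fluo-8 calcium fluorescence. Read-out: % activation, ACh-normalized. Benchmarks: ACh EC20 and EC100 wells. Repeats: singlicate, one well per test compound.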
CHRM5 agonist = CHRM5 agonism in calcium assay | CHO-K1 hM5 cells, Fluo-8 calcium fluorescence; 0% DMSO wells, 100% maximal acetylcholine response | activation, % at 3 µM | 360,000 compounds, 0.19% hits;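 active = activation above the run's mean over test compounds plus 3 SD, cut at about 23% in these data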;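 also: signal is peak over basal fluorescence ratio across the kinetic read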
CHRM4 antagonist = blocks acetylcholine activation of human M4 receptor. CHO-hM4 cells, ACh EC80, Fluo-8 calcium fluorescence. P08173. inhibition, % at 3 µM. 360,000 compounds, 0.73% hits;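 active = inhibition above its plate's cutoff, the mean inhibition of sample wells plus 3 SD, cut at about 27% in these data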;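 also: 0% = acetylcholine EC80 with DMSO and 100% = DMSO without agonist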
M4 ag = agonists of human muscarinic M4 receptor (CHRM4); P08173; CHO-K1 hM4/Gqi5, Fluo-8 calcium fluorescence; vehicle 0%, full acetylcholine response 100%; activation, % at 3 µM; 360,000 compounds, 0.14% hits;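 active = activation above the run mean over all test wells plus 3 SD, cut at about 32% in these data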;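 also: peak over basal fluorescence ratio per well then scaled between controls; 0% = DMSO wells and 100% = acetylcholine at EC100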
* marks the source's active call; other numbers are inactive results.

SMILES | M4 PAM | M5 antag | M5 PAM | CHRM5 agonist | CHRM4 antagonist | M4 ag
CCOC(=O)Cn1c(C)[n+](CC(=O)c2ccccc2)c2ccccc21 | 11.1 | -4.8 | 5.0 | -4.1 | 2.6 | 0.1
Nc1nc(-c2ccc3c(c2)OCCO3)cs1 | 2.3 | -2.2 | 2.9 | 0.3 | -0.7 | 1.3
CCNc1nc(NC(C)C)nc(N(C)C#N)n1 | 5.9 | -0.2 | 5.0 | 1.9 | 5.1 | -0.3
Cc1cccc(Nc2nc(NCC3CCCO3)nc(N)c2[N+](=O)[O-])c1 (configuration not stated) | 23.5* | 16.4 | 6.7 | -1.6 | 15.1 | 2.2
C=CCN1CC(=O)N2Cc3[nH]c4ccccc4c3C[C@H]2C1=O | -16.5 | 10.8 | -10.9 | -1.2 | 43.1* | 0.8
Cc1ccc(C)c(-n2sc3ccc(F)cc3c2=O)c1 | -7.2 | 7.6 | -5.0 | 20.7 | 10.2 | 33.2*
CN(C)S(=O)(=O)c1cccc(NC(=O)COC(=O)CNC(=O)c2ccccc2F)c1 | 0.2 | 4.1 | 7.1 | 4.0 | -2.0 | 1.0
CC(=O)c1sc2nc(-c3ccccc3)cc(C)c2c1N | 42.4* | 3.8 | 0.7 | -3.5 | 12.9 | 21.3
COC(=O)c1ccc([C@H]2CC(=O)O2)cc1 | 8.0 | 10.7 | 8.8 | 2.1 | 23.6 | 0.9
CCN(CC)CCN(Cc1cc2cc(C)ccc2[nH]c1=O)C(=S)Nc1ccccc1 | -5.7 | 45.6* | -16.2 | 52.1* | 5.5 | 0.6
O=S1(=O)N=C(Nc2ccc(O)cc2)c2ccccc21 | 6.1 | -7.8 | 21.2* | 5.2 | -5.8 | 1.0
CCC(C)(C)NC(=O)C(c1ccccn1)N(C(=O)c1csnn1)C1CCCCC1 (configuration not stated) | 3.5 | -6.3 | 23.2* | -0.5 | 1.5 | 0.8
C=CCNC(=O)CN1C(=O)C2C3c4ccccc4C(c4ccccc43)C2C1=O (configuration not stated) | -2.5 | 1.5 | 5.1 | 3.9 | 2.3 | -0.3
CC(=O)c1ccc(N2CCC(c3cc(-c4ccc(Cl)cc4)n[nH]3)CC2)c([N+](=O)[O-])c1 | -15.8 | 13.8 | -9.8 | 0.8 | 28.7* | 4.2
COC1=C(OC)C(=O)C(CCCCCCCCCCO)=C(C)C1=O | -16.6 | 40.5* | -19.2 | 4.3 | 98.5* | 9.5
CN(C)S(=O)(=O)N1CCc2ccc(NC(=O)C3CCCO3)cc2C1 (configuration not stated) | 19.8* | -0.7 | 2.5 | -3.2 | -4.5 | 0.4
CCOC(=O)C1(Cc2ccccc2)CCN(Cc2cccc(OC)c2O)CC1 | -4.6 | -3.5 | 1.9 | 3.0 | -6.4 | 6.7
Cc1ccc(NS(=O)(=O)c2cc(Br)cnc2N)cc1C | -14.5 | 99.6* | -18.3 | -9.7 | 97.4* | 2.8
C/C(CC(=O)Nc1ccccn1)=N\NC(=O)c1cnccn1 | -4.2 | 5.6 | 1.3 | 1.9 | -5.7 | 0.2
COC(=O)c1[nH]c2ccc(C)cc2c1NC(=O)CCN1CCN(Cc2ccc3c(c2)OCO3)CC1 | -15.0 | 32.6* | -12.2 | -7.5 | 24.6 | 1.8
CCc1nc2ccccc2c(C(=O)OCC(=O)Nc2cccc(S(=O)(=O)N3CCOCC3)c2)c1C | -19.0 | 10.8 | -17.5 | 3.6 | 30.2* | 11.5
CCCn1c(=S)[nH]c2cc(C(=O)N3CCN(c4ccccc4OC)CC3)ccc2c1=O | 8.0 | 1.2 | -0.1 | 0.9 | 38.9* | 1.8
NC(Cc1ccc(Cl)cc1)c1csc(Nc2ccc(-c3ccccc3)nn2)n1 (configuration not stated) | -0.7 | 7.7 | 3.5 | 6.7 | 18.1 | 38.1*
O=C(COC(=O)c1ccccc1O)NC12CC3CC(CC(C3)C1)C2 | -5.0 | 1.7 | -10.9 | 2.1 | 12.8 | 2.3
